# Laboratory results as given in paper PMC8788976 (Veterinary Medicine and Science, 2021).
# How the values were obtained:
# [1] = Single oral dose pharmacokinetic study in Beagle dogs; assay type: in vivo; details: for AUC 24h / AUC last / C max: mean ± SD; for T last / T max: median (range)
# How it was run: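 Single oral dose of 1 or 4 mg/kg given as micronised drug in gelatine capsules, followed by 5 ml water; dogs fasted overnight until 4 h post-dose. Jugular blood taken pre-dose, at 0.25–12 h, then daily to day 21. K3-EDTA plasma (2500 g, 15 min, 4°C) stored at −80°C. Parent and pyrazol metabolite measured by SPE then HPLC-MS/MS (celecoxib internal standard). Non-compartmental analysis: Cmax observed; AUC by linear trapezoidal rule; AUCinf extrapolated using the terminal rate constant.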
# [2] = Plasma concentrations in the single dose arthritis induction study; assay type: in vivo, Beagle dogs
# How it was run: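 Ten male Beagles (23–36 months, 9–12 kg); six received oral 4 mg/kg on day 0 and again on day 12. Urate crystal suspension injected into the stifle joint on days 0 (2 h post-dose), 2, 7, 14 and 21. Jugular blood taken at each injection time and processed as for plasma PK. Parent and pyrazol metabolite quantified by HPLC-MS/MS.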
# [3] = Plasma concentrations in the repeated dose arthritis induction study; assay type: in vivo, Beagle dogs
# How it was run: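 Twelve male Beagles given oral 8 mg/kg on day 0, then 4 mg/kg weekly on days 7, 14 and 21, with stifle urate crystal inductions during the study. Jugular blood taken at time points including each intra-articular injection, and through day 56. Plasma processed as in the PK study. Pyrazol metabolite quantified by SPE then HPLC-MS/MS; values reported as mean ± SD.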
# [4] = Population PK model of enflicoxib and pyrazol metabolite; design: species or system Beagle dogs
# How it was run: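 Population PK model built from two sources. Toxicokinetic data: 228 samples from 12 Beagles, days 1 and 28, daily 1 or 4 mg/kg. PK data: 341 parent/metabolite samples from 26 Beagles in the oral PK and two arthritis studies. Structure: two-compartment parent (first-order absorption with lag, first-order elimination) and three-compartment metabolite. Body weight included as covariate. Evaluated by visual predictive check (90% intervals); parameter CIs from non-parametric bootstrap.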
# [5] = test system: urate crystal-induced acute arthritis; assay type: in vivo, Beagle dogs; details: plasma level, acute arthritis induction model in dogs
# How it was run: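 Efficacy dataset: 18 enflicoxib-treated dogs from both urate arthritis studies, giving 71 paired observations of plasma parent or pyrazol metabolite level and lameness score taken at the same time. These pairs were linked to the population PK model to define the minimum effective plasma concentration.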
# [6] = test system: COX-2 enzymes isolated from sheep placenta; details: ref Wagemakers et al., 2009; cited from earlier work
# [7] = test system: urate crystal-induced acute arthritis; experiment: Single dose arthritis induction study; assay type: in vivo, Beagle dogs
# How it was run: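 Male Beagles (23–36 months, 9–12 kg). Groups: six dogs oral 4 mg/kg on days 0 and 12; three dogs reference coxib 2 mg/kg on days 0 and 14; one dog untreated. Stifle urate crystal injections on days 0 (2 h post-dose), 2, 7, 14 and 21. Blinded scoring before and 0.5–12 h after each injection. Standing plus walking lameness summed as CLS; pain scored on palpation.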
smiles,measurement,setting,value
NS(=O)(=O)c1ccc(-n2nc(C(F)(F)F)cc2-c2ccc(F)cc2F)cc1 [Pyrazol metabolite],AUC 24h,[1]; single oral enflicoxib 1 mg/kg,1104 ± 502 ng·h/mL
same,AUC last,[1]; single oral enflicoxib 1 mg/kg,"40,784 ± 10,228 ng·h/ml"
same,C max,[1]; single oral enflicoxib 1 mg/kg,165.8 ± 48.5 ng/mL
same,T last,[1]; single oral enflicoxib 1 mg/kg,480 h
same,T max,[1]; single oral enflicoxib 1 mg/kg,132.0 (96–168) h
same,AUC 24h,[1]; single oral enflicoxib 4 mg/kg,2647 ± 1322 ng·h/mL
same,AUC last,[1]; single oral enflicoxib 4 mg/kg,"132,329 ± 33,065 ng·h/ml"
same,C max,[1]; single oral enflicoxib 4 mg/kg,577.0 ± 203.4 ng/mL
same,T last,[1]; single oral enflicoxib 4 mg/kg,480 h
same,T max,[1]; single oral enflicoxib 4 mg/kg,132.0 (96–168) h
same,terminal half-life read from the graphic profile,"[1]; single oral enflicoxib 1 or 4 mg/kg, not adequately determinable",around 14 days
same,plasma concentration,"[2]; day 0, single 4 mg/kg enflicoxib, average ± SD",59 ± 34 ng/mL
same,plasma concentration,"[2]; day 2, single 4 mg/kg enflicoxib, average ± SD",207 ± 191 ng/mL
same,plasma concentration,"[2]; day 7, single 4 mg/kg enflicoxib, average ± SD",321 ± 241 ng/mL
same,plasma concentration,"[2]; day 14, after second 4 mg/kg dose on day 12, average ± SD",492 ± 240 ng/mL
same,plasma concentration,"[2]; day 21, after second 4 mg/kg dose on day 12, average ± SD",398 ± 172 ng/mL
same,maximum plasma level,"[3]; day 23, 8 mg/kg loading, 4 mg/kg on days 7, 14, 21",1748 ± 334 ng/mL
same,plasma level at end of experimental period,"[3]; day 56, 28 days after last dose administration",348 ± 152 ng/mL
same,"CLM/F (θ7), Bootstrap Median","[4]; apparent clearance of pyrazol metabolite, bootstrap",0.111 L/h
same,"CLM/F (θ7), Value","[4]; apparent clearance of pyrazol metabolite, θ7·(WGT/9.9)^0.75",0.111 L/h
same,"VM/F (θ4), Value","[4]; central compartment, assumed the same as that of enflicoxib",6.59 L
same,"VM/F (θ4), Bootstrap Median","[4]; central compartment, bootstrap",6.60 L
same,"CLM2/F (θ12), Bootstrap Median","[4]; central-deep peripheral, bootstrap",0.132 L/h
same,"CLMP/F (θ8), Bootstrap Median","[4]; central-shallow peripheral, bootstrap",13.2 L/h
same,"VM2/F (θ13), Bootstrap Median","[4]; deep peripheral compartment, bootstrap",13.5 L
same,"VM2/F (θ13), Value","[4]; deep peripheral compartment, θ13·(WGT/9.9)^1.0",13.4 L
same,"CLM2/F (θ12), Value","[4]; distribution clearance central-deep peripheral, θ12·(WGT/9.9)^0.75",0.131 L/h
same,"CLMP/F (θ8), Value","[4]; distribution clearance central-shallow peripheral, θ8·(WGT/9.9)^0.75",13.2 L/h
same,estimated terminal half-life,[4]; population PK model,13.8 days
same,"Inter-individual variability on CLM/F, Value","[4]; random parameter, %CV",31%
same,"Residual variability, Value","[4]; random parameter, %CV",20%
same,"Inter-individual variability on CLM/F, Bootstrap Median","[4]; random parameter, bootstrap",31%
same,"Residual variability, Bootstrap Median","[4]; random parameter, bootstrap",20%
same,"VMP/F (θ9), Bootstrap Median","[4]; shallow peripheral compartment, bootstrap",29.33 L
same,"VMP/F (θ9), Value","[4]; shallow peripheral compartment, θ9·(WGT/9.9)^1.0",29.3 L
same,Minimum Effective Concentration (MEC),[5],411 ng/mL
same,selectivity for COX-2 versus COX-1,[6],more than 250 fold
NS(=O)(=O)c1ccc(-n2nc(C(F)(F)F)cc2-c2ccc(F)cc2)cc1 [mavacoxib],lameness and pain after induction,"[7]; days 0 and 7, mavacoxib 2 mg/kg on days 0 and 14",some degree of lameness and pain
same,lameness or pain after induction,"[7]; days 14 and 21, after second administration on day 14, mavacoxib 2 mg/kg",none or mild lameness or pain
